# Changes are numbered by the printed parent chain. Where “and” joins values, the source holds several entries; their conditions need not be identical. Equal entries are not always repeated. Entries after “also recorded” stand apart in the source; their conditions may differ. Where two headings read alike, the source gives them in different places. Marks after values point to notes of the source that are not given here.
# What was measured:
# human TRPV3 (WT) = target: T1, human TRPV3 (WT) (Homo sapiens, UniProt Q8NET8); assay type: cell-based
# T1 sequence (Q8NET8 1-790): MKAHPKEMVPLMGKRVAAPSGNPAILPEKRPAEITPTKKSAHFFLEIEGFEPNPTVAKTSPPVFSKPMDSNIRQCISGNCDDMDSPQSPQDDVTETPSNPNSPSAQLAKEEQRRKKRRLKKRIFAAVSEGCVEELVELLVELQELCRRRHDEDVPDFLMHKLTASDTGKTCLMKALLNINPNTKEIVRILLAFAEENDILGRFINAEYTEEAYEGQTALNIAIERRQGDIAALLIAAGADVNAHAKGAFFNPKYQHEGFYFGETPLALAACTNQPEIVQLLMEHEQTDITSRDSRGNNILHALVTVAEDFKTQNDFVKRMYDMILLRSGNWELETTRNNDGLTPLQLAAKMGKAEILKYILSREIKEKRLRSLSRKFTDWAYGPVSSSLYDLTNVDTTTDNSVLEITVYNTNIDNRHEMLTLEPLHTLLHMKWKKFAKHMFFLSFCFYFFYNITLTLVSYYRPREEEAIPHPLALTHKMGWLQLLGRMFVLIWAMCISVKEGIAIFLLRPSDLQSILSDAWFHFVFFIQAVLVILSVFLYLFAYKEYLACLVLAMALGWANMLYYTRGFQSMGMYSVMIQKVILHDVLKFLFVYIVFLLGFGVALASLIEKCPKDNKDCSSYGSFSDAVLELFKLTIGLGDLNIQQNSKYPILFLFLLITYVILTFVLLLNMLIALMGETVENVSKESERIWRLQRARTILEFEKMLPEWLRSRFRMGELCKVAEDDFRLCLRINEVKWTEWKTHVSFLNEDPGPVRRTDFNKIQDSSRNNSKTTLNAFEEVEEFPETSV
# native TRPV3 channels = target: T2, native TRPV3 channels (Homo sapiens, UniProt Q8NET8); assay type: cell-based; conditions: for activation of membrane currents by TRP channel agonists: bath superfusion, 2-APB 30 µM; for increase of 2-APB-activated TRPV3 whole cell current amplitude: 100 µM ATP, n = 4 cells
# T2 sequence (Q8NET8 1-790): T1 sequence (Q8NET8 1-790)
# How it was run: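 Whole-cell voltage clamp of primary human epidermal keratinocytes plated on coverslips and recorded 24–48 h later, at room temperature. Bath was NaCl/KCl/HEPES/glucose/MgCl2/1.8 mM BaCl2, pH 7.4; pipette was Cs-methanesulfonate with ~50 nM free Ca2+, pH 7.3. Voltage steps were run in 30 µM 2-APB, then with 100 µM ATP or vehicle. Tail currents were fitted with Boltzmann functions for V0.5 and VIF; n = 4 cells.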
# TRPV3 R696A [1] = target: T3, TRPV3 R696A (Homo sapiens, UniProt Q8NET8, R696A); assay type: cell-based
# T3 sequence (Q8NET8 1-790 R696A): T1 sequence (Q8NET8 1-790) with R696A
# WT TRPV3 = target: T4, WT TRPV3 (Homo sapiens, UniProt Q8NET8); assay type: biochemical; conditions: inside-out patches, +80 mV; for effect on NPOPEN of PI-PLC-stimulated TRPV3: 30 µM diC8-phosphatidylinositol phosphate
# T4 sequence (Q8NET8 1-790): T1 sequence (Q8NET8 1-790)
# How it was run: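 WT TRPV3 was expressed in HM1 cells by calcium-phosphate transfection and recorded 24–48 h later. Inside-out patches were held at +80 mV in symmetrical NaCl/HEPES/EGTA at pH 7.4. Patches got anti-PI(4,5)P2 mAb (1:200) or 0.5 U/ml PI-PLC for 5 min, or 100 µM OAG for 2 min, by perfusion and then a still bath. diC8-phosphoinositides were added after PI-PLC. NPOPEN was taken before and after; Hill fit over 1–60 µM.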
# TRPV3 R696A [2] = target: T3, TRPV3 R696A; assay type: biochemical; conditions: 30 µM diC8-PI(4,5)P2, inside-out patches
# How it was run: (§1)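 HM1 cells were calcium-phosphate transfected with the mutant channel, GFP-identified, and used 24–48 h later. Inside-out patches were held at +80 mV at 21–24°C in symmetrical 145 mM NaCl, 5 mM […], 20 mM HEPES, 1 mM EGTA, pH 7.4. Patches received anti-PI(4,5)P2 mAb (1:200) or 0.5 U/ml PI-PLC, then 30 µM diC8-PI(4,5)P2. NPOPEN was measured, n = 3–5 patches.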
# TRPV3 K705A = target: T5, TRPV3 K705A (Homo sapiens, UniProt Q8NET8, K705A); assay type: biochemical; conditions: 30 µM diC8-PI(4,5)P2, inside-out patches
# T5 sequence (Q8NET8 1-790 K705A): T1 sequence (Q8NET8 1-790) with K705A
# How it was run: as §1
structure (smiles),measurement,setting,value
"NCCOB(c1ccccc1)c1ccccc1 [2-APB, 2-aminoethyoxy diphenylborinate]",increase in 2-APB potency after CCh exposure,human TRPV3 (WT),approximately fourfold
same,activation of membrane currents by TRP channel agonists,native TRPV3 channels; whole cell,activated small voltage-dependent currents
Nc1ncnc2c1ncn2[C@@H]1O[C@H](COP(=O)(O)OP(=O)(O)OP(=O)(O)O)[C@@H](O)[C@H]1O [ATP],increase of 2-APB-activated TRPV3 whole cell current amplitude,"native TRPV3 channels; 30 µM 2-APB, +80 mV",5.6 ± 1.6 fold
same,increase of 2-APB-activated TRPV3 whole cell current amplitude,"native TRPV3 channels; 30 µM 2-APB, −80 mV",6.3 ± 1.9 fold
same,increase of voltage-independent fraction (VIF),"native TRPV3 channels; after 100 µM ATP, 30 µM 2-APB",26.7 ± 5.1%
same,shift of half-maximal activation (V0.5),"native TRPV3 channels; after 100 µM ATP, 30 µM 2-APB",−61.7 ± 17.8 mV
"C[N+](C)(C)CCOC(N)=O.[Cl-] [CCh, carbamylcholine]",Arrhenius slope of temperature-dependent activation,human TRPV3 (WT),10.3
same,apparent threshold for temperature-dependent activation (Th),human TRPV3 (WT),18.3 ^a °C
same,change of thermal coefficient (Q10) by CCh exposure,human TRPV3 (WT),changed only slightly
same,fold change in step current,human TRPV3 (WT),31.1 fold and 31.1 ± 7.9 fold
same,shift of apparent threshold for thermal activation (Th),human TRPV3 (WT),−10 °C
same,ΔVIF,TRPV3 R696A [1],21.3%
"Cc1ccc(C(C)C)cc1O [Carvacrol, carvacrol]",activation of membrane currents by TRP channel agonists,native TRPV3 channels; whole cell,elicited currents
"CCCCCCCC/C=C\CCCCCCCC(=O)OC[C@H](CO)OC(C)=O [OAG, 1-oleoyl-2-acetyl-sn-glycerol]",effect on TRPV3 channel activity (NPOPEN),WT TRPV3; 100 µM OAG,did not significantly increase; also recorded: failed to significantly elevate NPOPEN
CCCCCCCC(=O)OC[C@H](COP(=O)(O)O[C@@H]1[C@H](O)[C@H](OP(=O)(O)O)[C@@H](O)[C@H](O)[C@H]1O)OC(=O)CCCCCCC [PI(3)P],effect on NPOPEN of PI-PLC-stimulated TRPV3,WT TRPV3,failed to significantly decrease NPOPEN
"CCCCCCCC(=O)OC[C@H](COP(=O)(O)O[C@H]1[C@H](O)[C@@H](OP(=O)(O)O)[C@H](OP(=O)(O)O)[C@@H](OP(=O)(O)O)[C@H]1O)OC(=O)CCCCCCC [PI(3,4,5)P3]",effect on NPOPEN of PI-PLC-stimulated TRPV3,WT TRPV3,failed to significantly decrease NPOPEN
"CCCCCCCC(=O)OC[C@H](COP(=O)(O)O[C@@H]1[C@H](O)[C@H](OP(=O)(O)O)[C@@H](O)[C@H](OP(=O)(O)O)[C@H]1O)OC(=O)CCCCCCC [PI(3,5)P2]",effect on NPOPEN of PI-PLC-stimulated TRPV3,WT TRPV3,failed to significantly decrease NPOPEN
CCCCCCCC(=O)OC[C@H](COP(=O)(O)O[C@H]1[C@H](O)[C@@H](O)[C@H](OP(=O)(O)O)[C@@H](O)[C@H]1O)OC(=O)CCCCCCC [PI(4)P],effect on NPOPEN of PI-PLC-stimulated TRPV3,WT TRPV3,failed to significantly decrease NPOPEN
CCCCCCCC(=O)OC[C@H](COP(=O)(O)O[C@H]1[C@H](O)[C@@H](OP(=O)(O)O)[C@H](O)[C@@H](O)[C@H]1O)OC(=O)CCCCCCC [PI(5)P],effect on NPOPEN of PI-PLC-stimulated TRPV3,WT TRPV3,failed to significantly decrease NPOPEN
N.N.N.N.N.N.N.N.N.N.N.N.N.N.[Cl-].[Cl-].[Cl-].[Cl-].[Cl-].[Cl-].[O-2].[O-2].[Ru+3].[Ru+3].[Ru+4] [Ruthenium red],block of 2-APB-activated current,"native TRPV3 channels; whole cell, ruthenium red",eliminated only the inward component
"COC[C@H]1OC(=O)c2coc3c2[C@@]1(C)C1=C(C3=O)[C@@H]2CCC(=O)[C@@]2(C)C[C@H]1OC(C)=O [WM, wortmannin]",current potentiation (fold increase),human TRPV3 (WT),9.6 ± 2.2 fold and 13.2 ± 2.8 fold
same,ΔV0.5,human TRPV3 (WT),−98.4 ± 18.6 mV
same,ΔVIF,human TRPV3 (WT),19.7 ± 3.8%
CC12CCC(CC1=O)C2(C)C (stereo not drawn) [camphor],activation of membrane currents by TRP channel agonists,native TRPV3 channels; whole cell,elicited currents
"CCCCCCCC(=O)OC[C@H](COP(=O)(O)O[C@@H]1[C@H](O)[C@H](O)[C@@H](OP(=O)(O)O)[C@H](OP(=O)(O)O)[C@H]1O)OC(=O)CCCCCCC [diC8-PI(4,5)P2, D-myo-phosphatidylinositol 4,5-bisphosphate C8]",effect on channel activity,TRPV3 R696A [2],unaffected; also recorded: insensitive
same,effect on NPOPEN of PI-PLC-stimulated TRPV3,WT TRPV3,nearly maximal inhibitory effect
same,effect on channel activity,TRPV3 K705A,unaffected; also recorded: insensitive

# From paper PMC3047606 (The Journal of General Physiology, 2011)
